# Source: PubChem
# Only some compounds are listed: those with a hit (about 11% of all), similar ones and a draw of the others.
# S1P3 agonist – agonists of human S1P3 receptor; Q99500; S1P3 NFAT-BLA reporter cells, agonism, FRET ratio; relative to 1 µM S1P, basal subtracted; activation, % at 4.5 µM; 0.1% of 60,000 active;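 active = activation above the screen-wide mean plus 3 SD, cut at about 4.5% in these data, passing the limit was not always enough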
# Target sequence (Q99500 whole entry, looked up): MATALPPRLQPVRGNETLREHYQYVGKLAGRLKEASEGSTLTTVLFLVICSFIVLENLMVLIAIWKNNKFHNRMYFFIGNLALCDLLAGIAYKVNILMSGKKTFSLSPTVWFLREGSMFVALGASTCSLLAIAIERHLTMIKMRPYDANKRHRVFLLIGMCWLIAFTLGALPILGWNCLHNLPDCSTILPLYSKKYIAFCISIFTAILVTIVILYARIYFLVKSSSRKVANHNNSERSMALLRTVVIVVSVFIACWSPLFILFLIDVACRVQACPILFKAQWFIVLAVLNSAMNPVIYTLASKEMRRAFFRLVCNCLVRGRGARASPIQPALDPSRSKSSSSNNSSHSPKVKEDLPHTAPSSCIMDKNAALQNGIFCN
#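 Material: Human S1P3 NFAT-BLA reporter CHO cells | Incubation: Overnight plating, 4 h compound 37 °C, 2 h substrate RT | Signal: FRET β-lactamase substrate fluorescence, excitation 405 nm, 460/535 nm emission ratio, background-subtracted | Compound: 4.5 µM final, single dose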
# M1 ag – agonists of M1 muscarinic receptor. 3% of 64,000 active. B-score at 10 µM. AID 626. CHO-M1 cells, Fluo-4 calcium fluorescence, agonist mode; active compounds read high;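 active = fluorescence rise, raw or as B-score row- and column-corrected plate score, outside the 99.7% band of its plate's samples, either direction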
# D1 mod – D1 dopamine receptor (human) allosteric modulation; 5.9% of 58,000 active; P21728; HEK293 D1, CRE-luciferase, dopamine EC30 potentiation; actives deviate in either direction; B-score at 10 µM;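 active = luminescence count or its row- and column-corrected plate score outside the 99.7% band of the plate's sample wells, on either side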
# M1 antagonist – antagonists of rat M1 muscarinic receptor | P08482 | CHO-M1 cells, Fluo-4 calcium, ACh EC80 antagonist mode; active compounds read low | B-score at 10 µM | 3.4% of 64,000 active | AID 628;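 active = calcium fluorescence response, raw or row-and-column corrected B-score, differing from the plate sample mean either way at a set confidence level, mostly lower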
# S1P1 ag pot – agonists and agonism potentiators of human S1P1 receptor; P21453; S1P1 CRE-bla cells, forskolin, beta-lactamase FRET, potentiator mode; S1P1 agonist co-added at EC20, 2 nM; 100% = saturating reference agonist, 0% = basal; activation, % at 9.5 µM; 0.57% of 56,000 active;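 active = activation above a cutoff set at the mean activation of all tested compounds plus 3 SD, cut at about 54% in these data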;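 also: forskolin at 4 µM as EC80 and the EC20 agonist is SEW2871; 100% = SEW2871 at its EC100 plus forskolin at EC80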
# D1 mod confirm – confirmation of human D1 dopamine receptor allosteric modulators; AID 642; 88% of 2,200 active; HEK293 D1 CRE-luciferase, dopamine EC30 potentiation; active compounds read high; shares compounds with D1 mod; luminescence at 10 µM;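 active = luminescence in either of two replicates above the same-plate mean plus 3 SD of the low-dose dopamine control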
# D1 no dopamine – D1 (human) signaling in absence of dopamine; shares compounds with D1 mod; HEK293 D1 CRE-luciferase, luminescence, no dopamine; active compounds read high; luminescence at 10 µM; 0.8% of 1,900 active; AID 646; in the data active = luminescence above about 3900
# Isoprot counter – counter-screen for D1 modulators: isoproterenol response in HEK293 cells; shares compounds with D1 mod; HEK293 D1 CRE-luciferase, isoproterenol EC30 counter-screen; calls only at 10 µM; 63% of 2,200 active;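 active = luminescence in either replicate above plate mean of wells with a partly effective reference agonist dose plus 3 SD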;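 also: isoproterenol raises cAMP through native beta-adrenoceptor Gs so signal bypasses D1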
# Numbers without * were called inactive; i = inactive; / = no result given; + = active, no number.
SMILES,S1P3 agonist,M1 ag,D1 mod,M1 antagonist,S1P1 ag pot,D1 mod confirm,D1 no dopamine,Isoprot counter
Cc1ccc(Cn2nnc3c(=O)[nH]c(C4CCN(C(=O)Cc5cccs5)CC4)nc32)cc1,-1,-0.061,-0.022,-0.76,-34,/,/,/
COc1cc(OC)cc(C(C)=O)c1,-1,0.63,8.5*,-0.055,-22,24876*,1768,+
CCOC(=O)c1oc2ccc(S(=O)(=O)N3CCOCC3)cc2c1C,/,-1.2,4.3*,-0.21,/,7344*,1548,i
O=C(Nc1cc(C(F)(F)F)ccc1N1CCOCC1)C1Cc2ccccc2CN1C(=O)c1ccco1 (stereo not given),-1,-0.0077,-1.8,1.1,1,/,/,/
O=C(Nc1ccc2snnc2c1)N1CCN(c2ccccc2)CC1,/,0.068,-1.3,-0.54,/,/,/,/
Cc1nnc(NC(=O)C2CCCN(S(=O)(=O)Cc3ccccc3)C2)s1 (stereo not given),/,0.59,-0.32,0.24,/,/,/,/
Cc1cccc(NC2=NC3(CCCCC3)N=C(N)N2)c1,0,0.99,-3.6,0.51,-11,/,/,/
CS/C(=N\S(=O)(=O)c1cccs1)NC(=O)CSc1nc2ccccc2s1,0,-2.8,/,0.032,8,/,/,/
CCCn1c2ccccc2c2nnc(SCC(=O)Nc3ncccn3)nc21,1,-0.053,20*,-0.73,-31,22748*,1692,+
Cn1cc(NC(=O)c2cc(NC(=O)c3cc(NC=O)cn3C)cn2C)cc1C(=O)NCCC(=N)N,-3,-0.15,-0.66,-6.1,0,/,/,/
CCOC(=O)C1CCCN(C(=O)COC(=O)C2=COCCO2)C1 (stereo not given),0,0.15,-0.6,-0.24,6,/,/,/
N#Cc1nc(-c2ccccc2Cl)oc1NCc1ccco1,-1,0.0085,4.7*,0.88,-1,12632*,1648,+
Cn1c(C(=O)N2CCCC(C(=O)NCCCc3ccccc3)C2)cc2sccc21 (stereo not given),-1,-0.42,0.041,-2.3,-1,/,/,/
O=C(COC(=O)c1ccccc1NC(=O)c1ccco1)NCCC1=CCCCC1,0,-1.5,0.73,1.5,18,/,/,/
COC(=O)C1CCN(S(=O)(=O)c2c(C)n(C)c(=O)n(C)c2=O)CC1,0,1.5,1.4*,0.98,1,7080,1560,i
CN(Cc1ccccc1)c1nc2c(c(=O)[nH]c(=O)n2C)n1Cc1ccccc1Cl,-1,0.042,17*,0.69,-34,21184*,1740,+
CCCn1c2c(c(O)c(C(=O)NC)c1=O)CCCC2,0,-0.26,4.6*,0.12,-12,9448*,1536,i
CCCn1c(=O)c(C(=O)NCc2ccncc2)c(O)c2ccccc21,0,-0.36,5.2*,0.0039,-41,6720*,1628,i
CCN(CC)S(=O)(=O)c1cc(C(=O)NC2CCCCC2)ccc1C,-1,0.079,-1.4,0.42,-8,/,/,/
Cc1ccc2c(c1)c(-c1ccccc1)nc1nncn12,-1,-0.035,9.1*,-0.28,9,13296*,1752,+
COC(=O)c1sc(S(=O)(=O)N2CCC(C)CC2)c(C(=O)OC)c1C,0,0.013,3.3,0.024,-12,/,/,/
CCCCCn1c(-c2ccco2)nc2nc3ccccc3nc21,1,0.012,12*,-0.39,0,18024*,1828,+
O=C(c1ccccc1Cl)N1CCC(c2nc3c(nnn3Cc3ccco3)c(=O)[nH]2)CC1,-2,-0.89,6.1*,0.044,1,11824*,1716,+
N#CCCCn1c(-c2ccccc2)noc1=O,-1,-0.27,6.4*,0.15,0,4628,1604,i
Cc1cc(NC(=O)c2cnn3cccnc23)nn1CC(=O)Nc1cccnc1,-1,-0.012,-0.061,-0.13,/,/,/,/
